In ChEMBL document CHEMBL3244101, “2-, 3-, and 4-(alpha, alpha, beta, beta-tetrafluorophenethyl)benzylamines. A new class of antiarrhythmic agents” (J Med Chem, 1977):

Key:
[1] = test system: Canis familiaris; assay: Antiarrhythmic activity in anesthetized acute myocardial infarction dog model assessed as normal ECG complexes at 20 mg/kg, iv administered 10 mins prior to infarction measured during 1-hr postinfarction period (reference value: 19%); format: functional, Canis lupus familiaris, Heart
Procedure, shortened: (§1)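 Sclerosing agent (tetrafluorohexachlorobutane) injected into the anterior descending coronary artery to produce a multifocal ventricular arrhythmia. Single iv dose 10 min before infarction. Segmented ECG tracings over the 1 h after infarction were scored as the percentage of complexes of sinus origin (normal). Saline controls were run alongside.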

[2] = test system: Canis familiaris; assay: Antiarrhythmic activity in anesthetized acute myocardial infarction dog model assessed as normal ECG complexes at 40 mg/kg, iv administered 10 mins prior to infarction measured during 1-hr postinfarction period (reference value: 19%); format: functional, Canis lupus familiaris, Heart; procedure, shortened: as §1
[3] = test system: Canis familiaris; assay: Effect on cardiac conduction in anesthetized acute myocardial infarction dog model assessed as increase in PR interval at 20 mg/kg, iv administered 10 mins prior to infarction measured after 10 mins (reference value: 0 ms); format: functional, Canis lupus familiaris, Heart
[4] = test system: Canis familiaris; assay: Effect on cardiac conduction in anesthetized acute myocardial infarction dog model assessed as increase in PR interval at 40 mg/kg, iv administered 10 mins prior to infarction measured after 10 mins (reference value: 0 ms); format: functional, Canis lupus familiaris, Heart
[5] = test system: Canis familiaris; assay: Effect on cardiac conduction in anesthetized acute myocardial infarction dog model assessed as increase in QT duration at 20 mg/kg, iv administered 10 mins prior to infarction measured after 10 mins (reference value: 2 ms); format: functional, Canis lupus familiaris, Heart
[6] = test system: Canis familiaris; assay: Effect on cardiac conduction in anesthetized acute myocardial infarction dog model assessed as increase in QT duration at 40 mg/kg, iv administered 10 mins prior to infarction measured after 10 mins (reference value: 2 ms); format: functional, Canis lupus familiaris, Heart
[7] = test system: Canis familiaris; assay: Reduction in heart rate in anesthetized acute myocardial infarction dog model at 40 mg/kg, iv administered 10 mins prior to infarction (reference value: 6 bpm); format: functional, Canis lupus familiaris
[8] = test system: Canis familiaris; assay: Reduction in heart rate in anesthetized acute myocardial infarction dog model at 20 mg/kg, iv administered 10 mins prior to infarction (reference value: 6 bpm); format: functional, Canis lupus familiaris
[9] = test system: Canis familiaris; assay: Myocardial depressant activity in iv dosed anesthetized dog at higher doses; format: ADME, organism-based, Canis lupus familiaris, Myocardium; details: in vivo
[10] = test system: Canis familiaris; assay: Hypotensive activity in iv dosed anesthetized dog at higher doses; format: ADME, organism-based, Canis lupus familiaris; details: in vivo

## CCN(CC)CCNC(=O)c1ccc(N)cc1 [PROCAINAMIDE]
[1]
  Activity: 32%
[2]
  Activity: 55%
[3]
  Time: 10 ms
[4]
  Time: 23 ms
[5]
  Time: 40 ms
[6]
  Time: 33 ms
[7]
  Activity: 25 bpm
[8]
  Activity: 26 bpm
[9]
  Activity: Toxic
[10]
  Activity: Toxic
